The record followed here is ChEMBL document CHEMBL4808165, “Design of Thioether Cyclic Peptide Scaffolds with Passive Permeability and Oral Exposure” (J Med Chem, 2021).

Data set [1] can be described thus: 1-Octanol/phosphate buffered-saline distribution coefficient, logD of compound at pH 7.4 measured after 4 hrs by LC-MS analysis. In kind it is physicochemical. The method, boiled down: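 PBS pH 7.4 and 1-octanol, each pre-saturated with the other. 10 mM DMSO stock, dispensed with an internal reference compound in triplicate and dried. Residue shaken in octanol plus buffer for at least 4 h, then centrifuged to separate phases. Both phases quantified by LC-MS/MS. Log D taken from the phase peak-area ratio, normalised to internal standard.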

A short description of data set [2]: Apparent permeability across apical to basolateral membrane in MDCKII-LE cells measured after 120 mins by RapidFire-MS analysis. In kind it is ADME, cell-based, Canis lupus familiaris. The note with it: dog, MDCK. The method, boiled down:
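MDCK-LE (low efflux) cells seeded at about 265,000 cells/cm² on Transwells and cultured 4 days. Apical-to-basal transport run in triplicate at 10 μM in HBSS/10 mM HEPES pH 7.4 with 0.02% BSA, 120 min at 37 °C without shaking. Bestatin used as integrity marker. Donor and acceptor quantified by MS against glyburide internal standard. Papp and % recovery calculated.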

Data set [3] can be described thus: Aqueous solubility of the compound at pH 6.8. In kind it is physicochemical. The note with it: buffer. The method, boiled down: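 Thermodynamic (equilibrium) solubility. 10 mM DMSO stock dried down, then pH 6.8 phosphate buffer added to a target of 1 mM. Shaken at 1350 rpm at ambient temperature for 16–24 h. Supernatant centrifuged twice, diluted 200-fold and quantified by RapidFire-MS/MS against a 4-point calibration curve.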

The nature of data set [4]: Clearance in Sprague-Dawley rat liver microsomes measured up to 30 mins in presence of NADPH by HPLC-MS/MS analysis. In kind it is ADME, Microsome. The following applies: read-out: CLH.
A short description of data set [5]: Clearance in human liver microsomes measured up to 30 mins in presence of NADPH by HPLC-MS/MS analysis. In kind it is ADME, Microsome. The following applies: read-out: CLH. The method, boiled down: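 Human liver microsomes at 1.25 mg/mL protein in phosphate buffer pH 7.4. Test article at 10 μM, shaken at 37 °C. Reaction started with 2 mM NADPH/4 mM MgCl₂. Aliquots taken at 0, 5, 15 and 30 min and quenched with acetonitrile containing glibenclamide. Parent remaining measured by LC-MS/MS. Elimination rate constant converted to in vitro clearance.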
In general terms: Liver microsomes are a subcellular fraction often used to study metabolism.

A short description of data set [6]: Cmax in Sprague-Dawley rat systemic circulation at 5 mg/kg, po or 0.5 mg/kg, iv measured up to 24 hrs by HPLC-MS/MS analysis. In kind it is ADME, organism-based. More on the design: dose 5 mg/kg, time <=24. The method, boiled down: (§1)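 Rat dosing in PEG300:20% Solutol/PBS (10:25:65). IV into a jugular cannula at 0.5 mg/kg (1 mg/kg for some analogues), 1 mL/kg. PO by gavage at 5 mg/kg from a 0.5 mg/mL solution. Blood drawn via jugular cannula at 5 min (IV only), 15 min, 0.5, 1, 2, 4, 7 and 24 h. Plasma analysed by HPLC-MS/MS. Parameters from noncompartmental analysis.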

Data set [7] can be described thus: AUC in Sprague-Dawley rat systemic circulation at 5 mg/kg, po or 0.5 mg/kg, iv measured up to 24 hrs by HPLC-MS/MS analysis. In kind it is ADME, organism-based. Further details: dose 5 mg/kg, time <=24. In short, it runs like this: as §1
A short description of data set [8]: Clearance in Sprague-Dawley rat at 5 mg/kg, po or 0.5 mg/kg, iv measured up to 24 hrs by HPLC-MS/MS analysis. In kind it is ADME, organism-based. The note with it: in vivo. The method, boiled down: as §1
Data set [9] is described as follows: Half life in Sprague-Dawley rat at 5 mg/kg, po or 0.5 mg/kg, iv measured up to 24 hrs by HPLC-MS/MS analysis. The note with it: in vivo. In kind it is ADME, organism-based. The method, boiled down: as §1
Data set [10] is described as follows: Volume of distribution at steady state in Sprague-Dawley rat at 5 mg/kg, po or 0.5 mg/kg, iv measured up to 24 hrs by HPLC-MS/MS analysis. In kind it is ADME, organism-based. The note with it: in vivo, read-out: Vdss. In short, it runs like this: as §1
The nature of data set [11]: Oral bioavailability in Sprague-Dawley rat at 5 mg/kg measured up to 24 hrs by HPLC-MS/MS analysis. In kind it is ADME, organism-based. The note with it: in vivo. The method, boiled down: as §1
Data set [12] in a line: Cmax in Sprague-Dawley rat hepatic portal vein circulation at 5 mg/kg, po or 0.5 mg/kg, iv measured up to 24 hrs by HPLC-MS/MS analysis. In kind it is ADME, organism-based. Further details: dose 5 mg/kg, time <=24.
Data set [13] in a line: AUC in Sprague-Dawley rat hepatic portal vein circulation at 5 mg/kg, po or 0.5 mg/kg, iv measured up to 24 hrs by HPLC-MS/MS analysis. In kind it is ADME, organism-based. Further details: dose 5 mg/kg, time <=24.

Converted amounts (≈) assume the structure as drawn. Positions of bridges follow the written chain, without caps; N, C: chain ends. Non-standard residues stand in square brackets, D forms with d. Residues, ends and D or L forms follow the SMILES beside them. NMeF = CN[C@@H](Cc1ccccc1)C(=O)O; NMeNle = CCCC[C@H](NC)C(=O)O; Nle = CCCC[C@H](N)C(=O)O Bounds are passed on as bounds.

The logD is lipophilicity at a set pH, counting ionised and neutral species. A high value points to a more lipophilic compound. By Papp A→B is commonly meant how fast a substance crosses the layer from the apical side. As usually defined, the solubility is the concentration that dissolves in the medium under given conditions. Usually Cmax stands for the peak of the concentration-time curve. As a reminder, the AUC is concentration integrated over time. Read a low AUC as less exposure. By half-life is commonly meant the time needed for the level to fall by half in the phase considered. Low readings indicate rapid decline, high ones slow decline. For orientation: bioavailability means dose-corrected exposure relative to a reference, in per cent. Consider `CCCC[C@@H]1NC(=O)C2CCCN2C(=O)[C@H](CCCC)NC(=O)[C@H](Cc2ccccc2)NC(=O)CSC[C@H](C(=O)NC)NC(=O)[C@H](CCCC)NC1=O` (stereo partly specified), for which, in [1], the logD at 4 h turned out to be 3.1. Further, the Papp A→B at 2 h in data set [2] was 0.6 ×10⁻⁶ cm/s. The solubility in data set [3] stood at 200 µM (≈ 152 µg/mL). Further, the microsomal CLint in data set [4] and in data set [5] was no less than 350 µL/min/mg each time. Further, in data set [6], the peak concentration (Cmax) turned out to be 1.7 nM. In data set [7], this compound yielded an AUC at 24 h of 0.0006 µM·h. In addition, the clearance in [8] is 222 mL/min/kg. For the same compound, the half-life in [9] is 12 min. Besides, the Vd in [10] worked out at 2 L/kg. Also, the bioavailability in data set [11] is less than 1%.

In the case of `CCCC[C@@H]1NC(=O)[C@H](Cc2ccccc2)N(C)C(=O)CSC[C@H](C(=O)NC)N(C)C(=O)[C@H](CCCC)NC(=O)[C@H](CCCC)N(C)C(=O)[C@H](CCCC)NC1=O`, in data set [1], the logD at 4 h stood at 4.1. For the same compound, the apical-to-basolateral permeability (Papp A→B) at 2 h in data set [2] was found to be 8 ×10⁻⁶ cm/s. In addition, in data set [3], the solubility worked out at 12 µM (≈ 9.79 µg/mL). Also, the microsomal CLint in data set [4] and in [5] was no less than 350 µL/min/mg each time. In addition, the figures for the Cmax in data set [6] and in data set [12] were 114 nM and 140 nM, respectively. The AUC at 24 h was found to be 0.258 µM·h in data set [7] and 0.173 µM·h in [13]. Besides, the clearance in data set [8] was 86 mL/min/kg. In data set [9], this compound had a half-life of 54 min. The Vd in data set [10] worked out at 2.1 L/kg. Besides, the bioavailability in data set [11] came out at 20%.

`CCCC[C@@H]1NC(=O)[C@H](Cc2ccccc2)NC(=O)CSC[C@H](C(=O)NC)NC(=O)[C@H](CCCC)N(C)C(=O)[C@H](CCCC)NC(=O)[C@H](CCCC)N(C)C1=O` returned a logD at 4 h in data set [1] of 4.6. For the same compound, the Papp A→B at 2 h in data set [2] was 3.9 ×10⁻⁶ cm/s. Also, in data set [3], the concentration in solution (solubility) came to 5 µM (≈ 4.01 µg/mL). In addition, the microsomal CLint in data set [4] and in data set [5] was no less than 350 µL/min/mg throughout. Also, the Cmax in [6] is 1030 nM; in [12], 819 nM. Besides, the AUC at 24 h in [7] worked out at 2.29 µM·h; in data set [13] it was 1.86 µM·h. The clearance in data set [8] came to 8.9 mL/min/kg. In [9], this compound had a half-life of 228 min. The Vd in data set [10] is 1 L/kg. In data set [11], this compound yielded a bioavailability of 19%.

Turning to `CCCC[C@@H]1NC(=O)[C@H](Cc2ccccc2)N(C)C(=O)CSC[C@H](C(=O)NC)N(C)C(=O)[C@H](CCCC)NC(=O)[C@H](CCCC)N(C)C(=O)C2CCCN2C1=O` (stereo partly specified), in [1], the logD at 4 h stood at 3.6. Further, the apical-to-basolateral permeability (Papp A→B) at 2 h in [2] was 6.3 ×10⁻⁶ cm/s. In [3], the solubility amounted to 216 µM (≈ 173 µg/mL). For the same compound, the microsomal CLint in data set [4] and in data set [5] was no less than 350 µL/min/mg throughout. This compound also yielded a peak concentration (Cmax) in data set [6] of 152 nM. In addition, in [7], the AUC at 24 h was 0.092 µM·h. For the same compound, the clearance in data set [8] was 72 mL/min/kg. The half-life in [9] was 18 min. Further, in data set [10], the Vd came to 1.3 L/kg. This compound also gave a bioavailability in data set [11] of 6%.

On to `CCCC[C@@H]1NC(=O)[C@H](Cc2ccccc2)N(C)C(=O)[C@@H]2CCCN2C(=O)[C@H](CCCC)N(C)C(=O)[C@H](Cc2ccccc2)NC(=O)CSC[C@@H](C(=O)NC)NC(=O)[C@H](CCCC)N(C)C1=O` ({CH2CO}-F[NMeNle]P[NMeF][Nle][NMeNle]C-NHMe; thioether N-7), for which the logD at 4 h in [1] was found to be 4.9. The Papp A→B at 2 h in data set [2] stood at 2.3 ×10⁻⁶ cm/s. The amount in solution in data set [3] (solubility) came to 9 µM (≈ 8.53 µg/mL). The microsomal CLint in [4] and in data set [5] was no less than 480 µL/min/mg in each case. For the same compound, in data set [6], the Cmax was found to be 1950 nM. Further, the AUC at 24 h in data set [7] is 1.31 µM·h. In data set [8], this compound came in with a clearance of 19 mL/min/kg. The compound also showed a half-life in [9] of 90 min. In addition, the Vd in data set [10] amounted to 1.1 L/kg. The same compound showed a bioavailability in [11] of 84%.

With `CCCC[C@@H]1NC(=O)[C@H](CCCC)N(C)C(=O)[C@@H]2CCCN2C(=O)[C@H](CCCC)N(C)C(=O)[C@H](Cc2ccccc2)NC(=O)CSC[C@@H](C(=O)NC)NC(=O)[C@H](CCCC)N(C)C1=O` ({CH2CO}-F[NMeNle]P[NMeNle][Nle][NMeNle]C-NHMe; thioether N-7), the logD at 4 h in data set [1] turned out to be 4.8. The Papp A→B at 2 h in data set [2] amounted to 6.4 ×10⁻⁶ cm/s. The compound further displayed a solubility in data set [3] of 9 µM (≈ 8.22 µg/mL). Moreover, the microsomal CLint in data set [4] and in data set [5] was no less than 480 µL/min/mg in each case. Further, the concentration in [6] peaked (Cmax) at 868 nM. Moreover, the AUC at 24 h in [7] is 2.13 µM·h. Further, the clearance in data set [8] amounted to 35 mL/min/kg. Also, in [9], the half-life was 36 min. The Vd in data set [10] is 1.2 L/kg. Further, the bioavailability in [11] was 86%.

`CCCC[C@@H]1NC(=O)[C@H](CCCC)NC(=O)[C@H](CCCC)N(C)C(=O)[C@@H]2CCCN2C(=O)[C@H](CCCC)N(C)C(=O)[C@H](Cc2ccccc2)NC(=O)CSC[C@@H](C(=O)NC)NC1=O` ({CH2CO}-F[NMeNle]P[NMeNle][Nle][Nle]C-NHMe; thioether N-7) had a logD at 4 h in [1] of 4.7. Further, in data set [2], the Papp A→B at 2 h was 0.8 ×10⁻⁶ cm/s. The same compound had a solubility in data set [3] of 9 µM (≈ 8.09 µg/mL). The microsomal CLint in data set [4] and in [5] was no less than 480 µL/min/mg in each case. In addition, the concentration in [6] peaked (Cmax) at 18 nM. For the same compound, in data set [7], the AUC at 24 h came to 0.01 µM·h. In addition, the clearance in [8] was 106 mL/min/kg. In [9], this compound showed a half-life of 42 min. Also, the Vd in [10] is 4.4 L/kg. The compound also came in with a bioavailability in data set [11] of 1%.
